Source: PubChem BioAssay
Runt-SMMHC FRET: blocks binding of human RUNX1 Runt domain to CBFb-SMMHC | Q01196+Q13951 | Cerulean-Runt/Venus-CBFb-SMMHC FRET ratio 530/480, 1 h | inhibition, % at 20 µM | hit rate 0.74% among 220,000 | AID 1434;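 active = mean inhibition across duplicate retests at 20 µM reaching about 50%, limit read from the data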;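 also: inhibitors lower the FRET ratio by blocking Runt binding to CBFb-SMMHC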
Target sequence (Q01196 whole entry, looked up, the tested form may be a part): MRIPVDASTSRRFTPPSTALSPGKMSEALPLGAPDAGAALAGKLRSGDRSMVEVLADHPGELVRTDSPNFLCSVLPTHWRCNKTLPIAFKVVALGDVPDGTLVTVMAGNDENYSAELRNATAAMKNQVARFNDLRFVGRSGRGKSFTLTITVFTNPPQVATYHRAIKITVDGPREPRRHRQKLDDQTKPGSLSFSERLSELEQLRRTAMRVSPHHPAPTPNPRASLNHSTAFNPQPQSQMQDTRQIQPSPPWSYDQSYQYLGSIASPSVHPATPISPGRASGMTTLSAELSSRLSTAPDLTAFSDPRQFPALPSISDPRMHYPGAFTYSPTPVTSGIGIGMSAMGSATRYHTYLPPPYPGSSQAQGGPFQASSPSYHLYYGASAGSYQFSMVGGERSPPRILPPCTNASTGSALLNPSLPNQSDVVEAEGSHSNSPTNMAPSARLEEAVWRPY
Target sequence (Q13951 whole entry, looked up, the tested form may be a part): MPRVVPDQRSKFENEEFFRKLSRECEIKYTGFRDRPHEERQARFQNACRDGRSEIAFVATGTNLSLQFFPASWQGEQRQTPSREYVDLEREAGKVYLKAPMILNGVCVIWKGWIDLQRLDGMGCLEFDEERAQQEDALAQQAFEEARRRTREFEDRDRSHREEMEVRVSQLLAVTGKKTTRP
RanGTP-Imp inh: inhibitors of RanGTP-importin-beta interaction, primary screen, biochemical, FRET, CFP-Ran, YFP-importin-beta, homogeneous | cell-free CFP-Ran/YFP-importin-beta FRET ratio | inhibition, % (concentration not given with the values) | hit rate 1.1% among 300,000 | AID 2216;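 active = more than half of the replicate wells show a fall in the fluorescence ratio signal beyond about 16%, limit read from the data, passing the limit was not always enough; inconclusive = exactly half of the replicate wells pass the set limit; inactive = fewer than half of replicates pass the limit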
Runt-CBFb FRET: blocks binding of human RUNX1 Runt domain to CBFb; Q01196+Q13951; Cerulean-Runt/Venus-CBFb FRET ratio 530/480, 1 h; inhibition, % at 20 µM; hit rate 0.46% among 220,000;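 active = inhibition over about 50% at 20 µM in the single-dose screen, limit read from the data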
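Measured by: fluorescence energy transfer, 422 nm excitation, 530/480 nm emission; Assay system: Cerulean-Runt domain; Medium: Tris pH 7.5 buffer with BSA; Measure: loss of energy transfer signal; Controls: 5 µM unlabeled CBFb as full-inhibition high control; Incubation: protein complex preformed 1 h, compound exposure 1 h, room temperature, dark.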
Hck Nef HTS: inhibitors of human Hck kinase activated by Nef; hit rate 0.68% among 220,000; inhibition, % at 20 µM; Recombinant Hck-YEEI plus Nef, Z-Lyte FRET kinase assay; P08631;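 active = Hck-Nef kinase inhibition above about 50%, limit read from the data; inactive = inhibition below that limit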
Numbers stand for hits; 0 = inactive; ? = inconclusive; - = no result shown; + = active, no number. Only some compounds are listed: those with a hit (about 1.8% of all), similar ones and a draw of the others.

SMILES | Runt-SMMHC FRET | RanGTP-Imp inh | Runt-CBFb FRET | Hck Nef HTS
CC(NS(=O)(=O)c1cccc(S(=O)(=O)c2ccccc2)c1)C(=O)O (stereo unspecified) | 0 | 0 | 0 | 0
Cc1ccccc1NC(=O)c1c(C)[nH]c(=S)c(C#N)c1-c1ccc(Cl)cc1 | 0 | 0 | 0 | 0
Cc1ccc(C2CC(C(F)(F)F)n3nc(C(=O)NCC4CCCO4)cc3N2)cc1 (stereo unspecified) | 0 | 0 | 0 | 0
N#CC12COC3(CCCCC3C1(C#N)C#N)OC2=N (stereo unspecified) | 0 | 33.2 | 0 | 0
CCc1ccc(-c2cc(C(F)(F)F)n3nc(C(=O)Nc4c(C)nn(Cc5ccccc5C)c4C)cc3n2)s1 | 0 | 35 | 0 | 0
O=c1[nH]c(Nc2ccccc2)cc2ccccc12 | 0 | 43 | 0 | 0
CCOc1ccc(C2C(C#N)=C(N)Oc3cc(O)ccc32)cc1OCC (stereo unspecified) | - | 50.7 | - | -
CCOC(=O)c1cc2c(=O)n3cc(C)ccc3nc2n(Cc2cccnc2)c1=N | 0 | - | 0 | -
O=C(CN(Cc1ccco1)C(=O)CNS(=O)(=O)c1ccc(F)cc1)NCc1ccco1 | - | 0 | - | -
CC1(C)CC(=O)C2=C(C1)N(c1cccc(O)c1)C1=C(C2)C(=O)CC(C)(C)C1 | 57 | 74 | 0 | 0
COc1ccc(C(C)NC(=O)CC23CC4CC(CC(C4)C2)C3)cc1 (stereo unspecified) | - | 0 | - | -
CC1CCCN(S(=O)(=O)c2ccc(C(=O)Nc3sc4c(c3C(N)=O)CCN(C)C4)cc2)C1 (stereo unspecified) | - | 29 | - | -
COc1cc2c(cc1OC)C(C)N(S(=O)(=O)c1ccc(Cl)nc1)CC2 (stereo unspecified) | - | 0 | - | -
COC(=O)c1cc2c(=O)n3ccccc3nc2n(C(C)C)c1=N | - | - | - | +
COCCn1c(=N)c(C(=O)NCc2ccco2)cc2c(=O)n3ccccc3nc21 | 0 | - | 0 | 0
Cc1cc(/C=C2/SC(=S)N(c3cccc(C(F)(F)F)c3)C2=O)c(C)n1-c1cccnc1 | - | 0 | - | 0
COc1ccc(-c2cc(-c3ccc(C)cc3)nc(SCc3nnc(-c4ccccc4)o3)c2C#N)cc1OC | 0 | 0 | 0 | 0
C(=C\c1nccc2c1[nH]c1ccccc12)/c1ccccc1 | 80 | 0 | 0 | 164
O=c1[nH]c(SCc2ccccc2)nc2c1cnn2-c1ccc(F)cc1 | 0 | 28.4 | 0 | 0
CN(C)CCCNC(=O)C(=O)NCC(c1cccs1)S(=O)(=O)c1ccc(F)cc1 (stereo unspecified) | - | 0 | - | -
CC(NC(=O)c1cc2c(=O)n3ccccc3nc2n(CC2CCCO2)c1=N)c1ccccc1 (stereo unspecified) | - | + | - | -
COc1ccc(-c2ccc(CCC(=O)O)n2CC2CCCO2)cc1 (stereo unspecified) | 75 | ? | 0 | 0
O=C(C[n+]1ccc(-c2nnc3n2CCC3)cc1)c1ccc(Cl)c(Cl)c1 | 0 | 0 | 0 | 0
O=c1cc(N2CCN(Cc3ccccc3)CC2)[nH]c(=O)n1Cc1ccc(F)cc1 | 0 | 42 | 0 | 0
COc1ccc(OC)c(NC(=O)c2cc(OC(C)=O)cc(C(=O)Nc3cc(OC)ccc3OC)c2)c1 | - | 0 | - | -
SMILES | Runt-SMMHC FRET | RanGTP-Imp inh | Runt-CBFb FRET | Hck Nef HTS
O=C(NCc1ccco1)c1cc2nc(-c3cccs3)cc(C(F)(F)F)n2n1 | 0 | 20 | 0 | 0
COc1cc(/C=C/C(=O)O)cc(S(=O)(=O)Nc2ccccc2Oc2ccccc2)c1OC | 0 | 0 | 0 | 0
CCOC(=O)C1=CN(CC2CCCO2)C=C(C(=O)OCC)C1c1ccccc1C(F)(F)F (stereo unspecified) | 91 | 0 | 109 | 0
CCc1cc2c3c(c(=O)oc2cc1OC(C)C(=O)O)CCCC3 (stereo unspecified) | - | 0 | - | -
Cc1ccc(C(=O)/C=C/c2c[nH]c3ccccc23)cc1 | 0 | 54 | 0 | 0
Cc1ccc(N2CC(NS(=O)(=O)c3cccnc3)CC2=O)cc1C (stereo unspecified) | - | 32 | - | -
NC(=O)c1sc2nc(-c3ccccc3)ccc2c1N | - | 0 | - | -
N=c1c(C(=O)NC2CCCCC2)cc2c(=O)n3ccccc3nc2n1CC1CCCO1 (stereo unspecified) | - | 171 | - | -
CCC(=O)O/N=C(\N)c1ccc(Oc2cc(C)c(Cl)c(C)c2)c([N+](=O)[O-])c1 | 0 | 0 | 0 | 0
CC(=O)Nc1ccc(S(=O)(=O)C(C#N)c2nc3ccccc3nc2NCCCO)cc1 (stereo unspecified) | 0 | 0 | 0 | 165.0
CN(Cc1ccccc1F)Cc1cc(=O)oc2cc(O)c(Cl)cc12 | - | 67 | - | -
N=c1c2c(-c3ccccc3)c(-c3ccccc3)oc2ncn1CCCN1CCOCC1 | 0 | 0 | 0 | 0
Oc1ccccc1-c1csc(-c2ccccc2)n1 | 0 | 0 | 0 | 0
CCCCCCCCCCCCCCCC[n+]1cccc2ccccc21 | 0 | - | 0 | 106.7
N=c1c(C(=O)NCc2ccccc2)cc2c(=O)n3ccccc3nc2n1Cc1ccco1 | - | 77.9 | 0 | 0
c1ccc(CSc2nnc(-c3ccccc3)c(-c3ccccc3)n2)cc1 | - | 0 | - | -
COc1ccc(N2CCCC2=N)c(OC)c1 | 0 | 0 | 0 | 0
CCN(CC)c1ccc(/C=C(\C#N)c2ccccn2)cc1 | 0 | 44.6 | 0 | 0
c1ccc2c(c1)nc(N1CCOCC1)c1nnnn12 | 0 | ? | 0 | 0
Cc1ccc(C)n1-c1nccc(-c2ccco2)n1 | 86 | 0 | 0 | 0
CN(CCC#N)c1ccc(/C=C(\C#N)c2ccccn2)cc1 | 79.2 | 0 | 0 | 0
C(=N\NCc1ccccc1)/c1ccc2ncccc2c1 | 0 | 0 | 0 | 0
CCc1c(C)nc2c(Br)cccc2c1SCCC#N | 0 | 29 | 0 | 0
C=CCOC(=O)C1=C(C)NC(SCC(=O)N(CC)CC)=C(C#N)C1c1ccccc1 (stereo unspecified) | 0 | ? | 0 | 0
CCn1c(C)nc2cc(C(=O)n3cc(C(=O)c4ccccc4O)cn3)ccc21 | 0 | - | 0 | 89
SMILES | Runt-SMMHC FRET | RanGTP-Imp inh | Runt-CBFb FRET | Hck Nef HTS
COc1ccc(/C=N\NC(=O)c2ccccc2F)cc1COc1ccc(F)cc1F | - | 0 | - | -
CCCn1c(CCC(=O)O)ccc1-c1cccs1 | 0 | ? | 0 | 0
Cc1cccn2c(=O)c3cc(C(=O)NC4CCCC4)n(C)c3nc12 | - | 0 | - | -
CCOC(=O)CC1C(=O)NCCN1C(=O)c1c(Cl)cccc1Cl (stereo unspecified) | - | 0 | - | -
CCOC(=O)C1(Cc2cccc(OC)c2)CCN(Cc2cccc(OC)c2OC)CC1 | 0 | 0 | 0 | 0
Cn1/c(=N/N=C/c2ccc([N+](=O)[O-])cc2)sc2ccccc21 | 0 | - | 0 | 0
c1ccc(Nc2ncnc3sccc23)cc1 | - | 0 | - | -
Cc1cc(NCCOCCO)n2c(nc3ccccc32)c1C#N | - | 21.3 | - | -
O=C(Cn1c(O)c(/C=C2\C=Nc3ccccc32)sc1=O)N1CCOCC1 | 0 | 0 | 0 | 0
CCc1nn2c(=O)cc(COc3ccc(/C=C4\C(=N)N5N=C(C)SC5=NC4=O)cc3)nc2s1 | 0 | 0 | - | 75.3
O=C(CN1CCc2ccccc2C1)c1cccs1 | 0 | 25 | 0 | 0
